Reference: ChEMBL document CHEMBL1955756, “Design and synthesis of novel sulfonamide-containing bradykinin hB(2) receptor antagonists. Synthesis and structure-relationships of α,α-tetrahydropyranylglycine” (Bioorg Med Chem, 2012)
Activity calls are given as the source filed them. No cut-off for these calls is given here.

Columns and labels:
[1] = target: T1, B1 bradykinin receptor (Homo sapiens, UniProt P46663); assay: Displacement of [3H][desArg9]Lys-Bradykinin from human bradykinin B1 receptor expressed in CHO cells; format: cell-based
T1 sequence (P46663 whole entry): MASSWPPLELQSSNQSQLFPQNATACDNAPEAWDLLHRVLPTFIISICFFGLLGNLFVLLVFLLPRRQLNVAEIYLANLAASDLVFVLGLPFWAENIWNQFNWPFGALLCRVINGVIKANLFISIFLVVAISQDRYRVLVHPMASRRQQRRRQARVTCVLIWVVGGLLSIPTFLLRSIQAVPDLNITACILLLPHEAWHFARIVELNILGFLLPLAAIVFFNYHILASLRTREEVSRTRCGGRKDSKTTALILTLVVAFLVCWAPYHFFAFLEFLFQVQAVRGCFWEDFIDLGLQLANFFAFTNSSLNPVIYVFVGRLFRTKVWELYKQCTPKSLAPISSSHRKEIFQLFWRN

[2] = target: T2, B2 bradykinin receptor (Cavia porcellus, UniProt O70526); assay: Antagonist activity at guinea pig bradykinin B2 receptor in longitudinal smooth muscle assessed as inhibition of bradykinin-induced contractile responses; format: functional; settings: read-out: pA2 (converted)
T2 sequence (O70526 whole entry): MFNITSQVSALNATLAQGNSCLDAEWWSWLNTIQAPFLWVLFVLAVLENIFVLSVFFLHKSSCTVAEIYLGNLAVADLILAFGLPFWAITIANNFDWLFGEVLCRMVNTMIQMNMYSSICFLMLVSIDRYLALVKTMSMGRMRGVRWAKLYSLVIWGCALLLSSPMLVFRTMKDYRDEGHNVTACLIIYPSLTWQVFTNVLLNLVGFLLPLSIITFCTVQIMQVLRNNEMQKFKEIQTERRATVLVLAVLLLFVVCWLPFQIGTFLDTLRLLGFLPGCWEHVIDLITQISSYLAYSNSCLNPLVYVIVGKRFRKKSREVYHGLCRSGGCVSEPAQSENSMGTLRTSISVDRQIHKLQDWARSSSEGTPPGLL

[3] = target: T3, B2 bradykinin receptor (Homo sapiens, UniProt P30411); assay: Antagonist activity at human bradykinin B2 receptor expressed in dhfr-deficient CHO cells assessed as inhibition of bradykinin-induced inositol monophosphate accumulation preincubated for 15 mins prior bradykinin induction measured after 40 mins by liquid scintillation spectrometry; format: functional, cell-based; settings: read-out: pA2 (converted)
T3 sequence (P30411 whole entry): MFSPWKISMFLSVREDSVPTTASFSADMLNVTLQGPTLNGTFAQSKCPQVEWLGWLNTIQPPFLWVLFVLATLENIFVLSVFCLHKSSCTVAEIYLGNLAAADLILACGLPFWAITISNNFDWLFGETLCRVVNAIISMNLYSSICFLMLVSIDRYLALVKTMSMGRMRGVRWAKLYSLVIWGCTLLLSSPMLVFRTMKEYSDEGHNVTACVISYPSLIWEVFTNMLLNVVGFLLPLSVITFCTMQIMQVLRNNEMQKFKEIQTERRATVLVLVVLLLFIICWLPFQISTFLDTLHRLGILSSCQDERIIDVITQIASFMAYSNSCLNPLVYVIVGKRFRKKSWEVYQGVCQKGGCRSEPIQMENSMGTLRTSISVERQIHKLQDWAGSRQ
Method in brief: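 CHOdhfr-/hB2R cells (1.8×10^5/well) plated overnight at 37 °C, labelled 24 h with myo-[3H]inositol (1 uCi/well). Antagonist pre-incubation 15 min, then BK 1×10^-11 to 1×10^-5 M for 40 min at 37 °C in Hepes pH 7.4 buffer with 25 mM LiCl. IP1 radioactivity by liquid scintillation. Agonist curves fitted for EC50; pA2 = log(CR−1) − log[antagonist].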

[4] = target: T3, B2 bradykinin receptor; assay: Displacement of [3H]-Bradykinin from human bradykinin B2 receptor expressed in CHO cells membrane after 60 mins by scintillation counting; format: cell membranes
[5] = test system: Cavia porcellus; assay: Inhibition of bradykinin-induced bronchoconstriction in anesthetized Dunkin-Hartley guinea pig at […], it 5 mins prior bradykinin-induction for every 30 mins up to 210 mins; format: functional, organism-based
Method in brief: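 Anaesthetized male Dunkin Hartley guinea pigs, 350–400 g. Compound given intratracheally, then repeated iv BK challenges (10 nmol/kg) with bronchoconstriction recorded.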

SMILES: Cc1cc(C)c2cccc(OCc3c(Cl)ccc(S(=O)(=O)NC4(C(=O)N5CCN(C(=O)CCCC[N+](C)(C)C)CC5)CCOCC4)c3Cl)c2n1
- Ki [1]: > 10000 nM
- Kb [2]: 0.0631 nM
- Kb [3]: 0.316 nM
- Ki [4]: 0.0794 nM
- inhibition [5]: inactive
